pIC50: −log10 of the molar value. Activity calls are given as the source filed them. The calls are words filed in the database; no cut-off is given here.
Key:
[1] = target: Serine/threonine-protein kinase PLK1 (Homo sapiens, UniProt P53350)
HeLa [2] = assay: Cytotoxicity against human HeLa cells assessed as mitotic progression after 72 hrs by MTT assay; assay type: functional, cell-based
A549 = assay: Cytotoxicity against human A549 cells assessed as mitotic progression after 72 hrs by MTT assay; assay type: functional, cell-based; details: A549, 72 h
HT-29 = assay: Cytotoxicity against human HT-29 cells assessed as mitotic progression after 72 hrs by MTT assay; assay type: functional, cell-based; details: HT-29, 72 h
[3] = target: Tyrosine-protein kinase Yes (Homo sapiens) (UniProt P07947); assay: Residual activity of Yes at 100 uM relative to control
[4] = target: Ribosomal protein S6 kinase alpha-5 (Homo sapiens) (UniProt O75582); assay: Residual activity of MSK1 at 100 uM relative to control
[5] = target: Tyrosine-protein kinase CSK (Homo sapiens) (UniProt P41240); assay: Inhibition of CSK at 100 uM
CDK9/cyclin T1 = CDK9/cyclin T1 (Homo sapiens, UniProt P50750); assay: Inhibition of CDK9/Cyclin T; assay type: protein-complex assay
CDK9/cyclin T1, sequence (O60563 whole entry): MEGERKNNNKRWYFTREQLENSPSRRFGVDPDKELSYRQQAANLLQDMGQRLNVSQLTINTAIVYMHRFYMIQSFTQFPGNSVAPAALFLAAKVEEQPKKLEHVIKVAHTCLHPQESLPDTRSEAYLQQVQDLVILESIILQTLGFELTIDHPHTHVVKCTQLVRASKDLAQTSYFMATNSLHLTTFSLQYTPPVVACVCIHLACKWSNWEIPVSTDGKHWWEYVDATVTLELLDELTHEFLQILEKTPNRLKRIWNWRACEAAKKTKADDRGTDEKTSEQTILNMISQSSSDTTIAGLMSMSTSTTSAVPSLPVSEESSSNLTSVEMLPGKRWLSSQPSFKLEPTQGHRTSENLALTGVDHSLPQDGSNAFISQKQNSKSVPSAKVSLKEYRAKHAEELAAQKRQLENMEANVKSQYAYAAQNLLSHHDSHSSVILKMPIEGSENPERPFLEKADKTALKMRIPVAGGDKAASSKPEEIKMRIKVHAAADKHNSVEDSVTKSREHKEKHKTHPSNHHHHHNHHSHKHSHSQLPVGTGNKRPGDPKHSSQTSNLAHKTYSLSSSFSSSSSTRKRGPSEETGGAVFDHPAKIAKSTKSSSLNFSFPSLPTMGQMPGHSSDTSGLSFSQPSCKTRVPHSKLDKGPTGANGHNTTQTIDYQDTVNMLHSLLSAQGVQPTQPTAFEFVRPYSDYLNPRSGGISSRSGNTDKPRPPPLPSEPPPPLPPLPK
CDK9/cyclin T1, sequence (P50750 whole entry): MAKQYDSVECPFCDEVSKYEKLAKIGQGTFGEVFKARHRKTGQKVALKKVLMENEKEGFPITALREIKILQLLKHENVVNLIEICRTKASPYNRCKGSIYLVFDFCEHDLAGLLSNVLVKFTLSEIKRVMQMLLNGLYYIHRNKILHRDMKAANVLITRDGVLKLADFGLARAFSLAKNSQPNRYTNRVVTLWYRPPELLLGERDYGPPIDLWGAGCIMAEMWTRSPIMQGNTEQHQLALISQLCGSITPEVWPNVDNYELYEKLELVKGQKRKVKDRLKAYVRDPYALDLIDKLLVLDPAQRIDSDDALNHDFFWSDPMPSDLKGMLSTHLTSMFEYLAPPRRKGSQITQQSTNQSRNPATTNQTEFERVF

[6] = Inhibition of MAPK/ERK
[7] = target: Ribosomal protein S6 kinase alpha-3 (Homo sapiens) (UniProt P51812); assay: Residual activity of Rsk2 at 100 uM relative to control
[8] = target: Mitogen-activated protein kinase 11 (Homo sapiens, UniProt Q15759); assay: Inhibition of SAPK2
Mitogen-activated protein kinase 11, sequence (Q15759 whole entry): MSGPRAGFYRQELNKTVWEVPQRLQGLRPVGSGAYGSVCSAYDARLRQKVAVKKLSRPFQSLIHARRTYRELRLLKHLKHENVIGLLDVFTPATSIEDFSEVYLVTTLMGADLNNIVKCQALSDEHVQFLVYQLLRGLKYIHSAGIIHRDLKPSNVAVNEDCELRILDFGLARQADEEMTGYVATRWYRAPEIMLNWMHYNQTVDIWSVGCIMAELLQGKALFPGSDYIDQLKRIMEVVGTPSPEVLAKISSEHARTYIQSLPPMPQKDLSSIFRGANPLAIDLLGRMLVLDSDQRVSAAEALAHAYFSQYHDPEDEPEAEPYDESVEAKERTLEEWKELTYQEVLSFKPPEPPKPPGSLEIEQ

[9] = target: Serine/threonine-protein kinase Chk2 (Homo sapiens) (UniProt O96017); assay: Residual activity of Chk2 at 100 uM relative to control
Aurora kinase A = Aurora kinase A (Homo sapiens, UniProt O14965); assay: Inhibition of Aurora A
Aurora kinase A, sequence (O14965 whole entry): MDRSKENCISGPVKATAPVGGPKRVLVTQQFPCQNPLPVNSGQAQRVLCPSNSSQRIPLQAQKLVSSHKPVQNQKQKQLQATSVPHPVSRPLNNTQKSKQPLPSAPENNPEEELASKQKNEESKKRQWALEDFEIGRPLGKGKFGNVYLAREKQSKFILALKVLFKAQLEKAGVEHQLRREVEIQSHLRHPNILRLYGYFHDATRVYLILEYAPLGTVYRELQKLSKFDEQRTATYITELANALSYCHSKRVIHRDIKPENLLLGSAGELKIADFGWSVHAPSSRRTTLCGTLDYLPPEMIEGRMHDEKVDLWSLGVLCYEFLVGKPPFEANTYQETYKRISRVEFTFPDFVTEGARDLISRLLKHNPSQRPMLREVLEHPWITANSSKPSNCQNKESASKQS

[10] = Inhibition of CK2
[11] = target: Dual specificity mitogen-activated protein kinase kinase 1 (Homo sapiens) (UniProt Q02750); assay: Residual activity of MEK1 at 100 uM relative to control
[12] = target: Protein kinase C alpha type (Homo sapiens, UniProt P17252); assay: Inhibition of PKCalpha
[13] = target: MAP kinase-activated protein kinase 2 (Homo sapiens) (UniProt P49137); assay: Residual activity of MAPKAP-K2 at 100 uM relative to control
[14] = target: Fibroblast growth factor receptor 3 (Homo sapiens) (UniProt P22607); assay: Residual activity of FGFR3 at 100 uM relative to control
[15] = target: Cyclin-dependent kinase 2/cyclin E1 (Homo sapiens, UniProt P24941); assay: Inhibition of CDK2/Cyclin E; assay type: protein-complex assay
[16] = target: Inhibitor of nuclear factor kappa-B kinase subunit alpha (Homo sapiens) (UniProt O15111); assay: Residual activity of IKKalpha at 100 uM relative to control
[17] = target: Mitogen-activated protein kinase 9 (Homo sapiens) (UniProt P45984); assay: Residual activity of JNK2alpha2 at 100 uM relative to control
[18] = target: RAC-alpha serine/threonine-protein kinase (Homo sapiens, UniProt P31749); assay: Inhibition of Akt
RAC-alpha serine/threonine-protein kinase, sequence (P31749 whole entry): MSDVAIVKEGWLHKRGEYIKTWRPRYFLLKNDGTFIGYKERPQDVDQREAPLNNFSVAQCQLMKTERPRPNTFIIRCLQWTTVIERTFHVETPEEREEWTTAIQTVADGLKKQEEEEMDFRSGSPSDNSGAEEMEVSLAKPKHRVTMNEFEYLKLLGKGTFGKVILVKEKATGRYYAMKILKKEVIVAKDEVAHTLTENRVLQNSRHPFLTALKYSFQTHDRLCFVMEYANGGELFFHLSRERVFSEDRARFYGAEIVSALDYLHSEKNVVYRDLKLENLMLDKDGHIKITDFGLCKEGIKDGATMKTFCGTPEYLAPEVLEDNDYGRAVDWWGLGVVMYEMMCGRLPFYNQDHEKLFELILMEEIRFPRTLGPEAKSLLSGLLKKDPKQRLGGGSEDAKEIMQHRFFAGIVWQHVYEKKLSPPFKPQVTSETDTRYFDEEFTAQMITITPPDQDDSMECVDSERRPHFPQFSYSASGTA

[19] = target: Protein kinase C gamma type (Homo sapiens) (UniProt P05129); assay: Residual activity of PKCgamma at 100 uM relative to control
[20] = Residual activity of SAPK2b at 100 uM relative to control
[21] = target: Tyrosine-protein kinase CSK (Homo sapiens) (UniProt P41240); assay: Inhibition of CSK at 100 uM relative to control; values are per cent of control
[22] = target: Cyclin-dependent kinase 2/cyclin E1 (Homo sapiens) (UniProt P24864+P24941); assay: Residual activity of CDK2/E at 100 uM relative to control
[23] = Inhibition of P70S6K
[24] = target: Platelet-derived growth factor receptor alpha (Homo sapiens) (UniProt P16234); assay: Residual activity of PDGFRalpha at 100 uM relative to control
[25] = target: RAF proto-oncogene serine/threonine-protein kinase (Homo sapiens) (UniProt P04049); assay: Residual activity of c-RAF at 100 uM relative to control
[26] = target: Cyclin-dependent kinase 7/ cyclin H (Homo sapiens, UniProt P50613); assay: Inhibition of CDK7/Cyclin H; assay type: protein-complex assay
[27] = target: Dual specificity mitogen-activated protein kinase kinase 6 (Homo sapiens) (UniProt P52564); assay: Residual activity of MKK6 at 100 uM relative to control
[28] = Inhibition of CamK2
[29] = Inhibition of PKA
[30] = target: Protein kinase C beta type (Homo sapiens) (UniProt P05771); assay: Residual activity of PKCbeta2 at 100 uM relative to control
[31] = target: Insulin-like growth factor 1 receptor (Homo sapiens) (UniProt P08069); assay: Residual activity of IGF-1R at 100 uM relative to control
[32] = target: Cyclin-dependent kinase 4/cyclin D1 (Homo sapiens, UniProt P11802); assay: Inhibition of CDK4/Cyclin D1; assay type: protein-complex assay
[33] = target: Insulin receptor (Homo sapiens) (UniProt P06213); assay: Residual activity of IR at 100 uM relative to control
[34] = target: Tyrosine-protein kinase ABL1 (Homo sapiens, UniProt P00519); assay: Inhibition of Abl
[35] = target: Mitogen-activated protein kinase 12 (Homo sapiens) (UniProt P53778); assay: Residual activity of SAPK3 at 100 uM relative to control
[36] = target: Cyclin-dependent kinase 2/cyclin A (Homo sapiens, UniProt P24941); assay: Inhibition of CDK2/Cyclin A; assay type: protein-complex assay
[37] = target: Cyclin-dependent kinase 1/cyclin B1 (Homo sapiens, UniProt P06493); assay: Inhibition of CDK1/Cyclin B; assay type: protein-complex assay
Cyclin-dependent kinase 1/cyclin B1, sequence (P06493 whole entry): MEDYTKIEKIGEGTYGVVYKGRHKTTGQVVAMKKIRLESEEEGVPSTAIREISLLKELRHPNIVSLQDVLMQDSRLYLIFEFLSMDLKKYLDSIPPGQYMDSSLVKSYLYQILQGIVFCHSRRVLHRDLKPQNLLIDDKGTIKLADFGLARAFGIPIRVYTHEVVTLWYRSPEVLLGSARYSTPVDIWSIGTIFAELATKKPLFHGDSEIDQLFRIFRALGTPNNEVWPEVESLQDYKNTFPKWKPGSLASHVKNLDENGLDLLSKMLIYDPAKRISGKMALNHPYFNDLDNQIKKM
Cyclin-dependent kinase 1/cyclin B1, sequence (P14635 whole entry, further chain): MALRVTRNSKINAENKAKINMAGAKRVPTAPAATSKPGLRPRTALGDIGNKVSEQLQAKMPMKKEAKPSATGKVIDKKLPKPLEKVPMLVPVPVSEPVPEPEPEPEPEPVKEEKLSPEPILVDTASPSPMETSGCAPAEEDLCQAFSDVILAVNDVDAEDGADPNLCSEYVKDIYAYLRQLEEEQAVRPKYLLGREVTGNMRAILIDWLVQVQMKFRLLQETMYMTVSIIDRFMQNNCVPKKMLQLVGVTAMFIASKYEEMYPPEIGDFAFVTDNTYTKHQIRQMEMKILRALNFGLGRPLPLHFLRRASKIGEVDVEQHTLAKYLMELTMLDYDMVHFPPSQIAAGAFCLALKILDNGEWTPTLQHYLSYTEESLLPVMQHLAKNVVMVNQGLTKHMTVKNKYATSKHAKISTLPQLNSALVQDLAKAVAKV

[38] = target: Serine/threonine-protein kinase Chk1 (Homo sapiens) (UniProt O14757); assay: Residual activity of Chk1 at 100 uM relative to control
[39] = target: Glycogen synthase kinase-3 alpha (Homo sapiens, UniProt P49840); assay: Inhibition of GSK3alpha
Glycogen synthase kinase-3 alpha, sequence (P49840 whole entry): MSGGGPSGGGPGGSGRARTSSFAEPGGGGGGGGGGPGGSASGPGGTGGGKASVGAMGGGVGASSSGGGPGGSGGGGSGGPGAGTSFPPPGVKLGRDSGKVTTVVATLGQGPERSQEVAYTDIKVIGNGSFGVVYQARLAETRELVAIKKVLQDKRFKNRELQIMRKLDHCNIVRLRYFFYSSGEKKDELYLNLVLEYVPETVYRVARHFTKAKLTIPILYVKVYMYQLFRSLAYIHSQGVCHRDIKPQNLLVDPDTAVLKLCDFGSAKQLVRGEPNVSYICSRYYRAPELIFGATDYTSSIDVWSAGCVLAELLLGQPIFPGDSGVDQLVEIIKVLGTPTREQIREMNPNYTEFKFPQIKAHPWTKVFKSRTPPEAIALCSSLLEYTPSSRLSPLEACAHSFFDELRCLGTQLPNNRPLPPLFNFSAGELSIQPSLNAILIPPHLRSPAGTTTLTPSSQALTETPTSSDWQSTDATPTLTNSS

[40] = Antimitotic activity against Drosophila melanogaster S2 cells assessed as bipolar spindles at 10 uM after 24 hrs by immunostaining relative to control; assay type: functional
How it was run: (§1)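 Drosophila S2 cells exposed to 10 μM (24 h, fixed) or 25 μM (added at time 0 to cells already in mitosis) of compound, with 0.1% DMSO control. Fixed cells immunostained for α-tubulin, γ-tubulin and DNA. Live cells expressing GFP-tubulin filmed by spinning-disk confocal time-lapse at 25 ± 1 °C to follow spindle behaviour.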

S2 [41] = assay: Antimitotic activity against Drosophila melanogaster S2 cells assessed as nucleated microtubule at 20 nM; assay type: functional, cell-based
How it was run: (§2)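 Centrosomes partially purified from Drosophila embryos, some stripped with 1 M KI. Compound (10 or 20 nM; 0.1% DMSO carrier) incubated 20 min at 25 °C with centrosomes or with high-speed embryonic cytoplasmic supernatant, then microtubule nucleation assayed with rhodamine-labelled tubulin. Staining for γ-tubulin, MPM2 epitope, Asp and centrosomin. MPM2 also checked by western blot of treated supernatant.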

S2 [42] = assay: Inhibition of […]-mediated gamma-TuRc recruitment in Drosophila melanogaster S2 cells at 20 nM in presence of high-speed supernatant of syncytial embryo cytoplasam; assay type: cell-based
How it was run: as §2

S2 [43] = assay: Antimitotic activity against Drosophila melanogaster S2 cells cytosolic extract assessed as loss of MPM2 epitope; assay type: functional, cell-based
How it was run: as §2

HeLa [44] = assay: Antitumor activity against human HeLa cells assessed as shortened mitotic spindles at 25 uM after 24 hrs by immunostaining relative to control; assay type: functional, cell-based
How it was run: (§3)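 HeLa cells treated 24 h with 10 or 25 μM compound or 0.1% DMSO, then fixed and stained for α-tubulin, γ-tubulin and DNA. Spindle length taken as pole-to-pole distance. Microtubule density judged from the immunostained spindles.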

S2 [45] = assay: Antimitotic activity against Drosophila melanogaster S2 cells assessed as loss of gamma-tubulin at 20 nM by immunostaining; assay type: functional, cell-based
How it was run: as §2

S2 [46] = assay: Antimitotic activity against Drosophila melanogaster S2 cells assessed as nucleated microtubule at 20 nM in presence of high speed cytoplasmic supernatant; assay type: functional, cell-based
How it was run: as §2

S2 [47] = assay: Antimitotic activity against Drosophila melanogaster S2 cells assessed as collapsed spindles at 25 uM; assay type: functional, cell-based
How it was run: as §1

Drosophila melanogaster = assay: Inhibition of […]-mediated Asp protein recruitment in Drosophila melanogaster S2 at 20 nM in presence of high-speed supernatant of syncytial embryo cytoplasam
How it was run: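 Centrosomes partially purified from D. melanogaster embryos were salt-stripped with 1 M KI. They were then incubated with rhodamine-labeled tubulin and high-speed embryonic cytoplasmic supernatant. The supernatant was pretreated with compound (20 nM) or 0.1% DMSO for 20 min at 25 °C. Preparations were immunostained for centrosomin, γ-tubulin, Asp and the MPM2 phosphoepitope, and microtubule nucleation was scored.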

HeLa [48] = assay: Antitumor activity against human HeLa cells assessed as shortened mitotic spindles at 10 uM after 24 hrs by immunostaining relative to control; assay type: functional, cell-based
How it was run: as §3

S2 [49] = assay: Antimitotic activity against Drosophila melanogaster S2 cells expressing GFP-tubulin assessed as abnormal spindles at 25 uM; assay type: functional, cell-based
How it was run: as §1

HeLa [50] = assay: Antitumor activity against human HeLa cells assessed as change in kinetochore microtubules density at 25 uM after 24 hrs by immunostaining relative to control; assay type: functional, cell-based
How it was run: as §3

S2 [51] = assay: Antimitotic activity against Drosophila melanogaster S2 cells assessed as nucleated microtubule at 10 nM; assay type: functional, cell-based
How it was run: as §2

S2 [52] = assay: Inhibition of Plk1 in Drosophila melanogaster S2 cells at 20 nM; assay type: cell-based
S2 [53] = assay: Antimitotic activity against Drosophila melanogaster S2 cells assessed as loss of MPM2 epitope from centrosome at 20 nM by immunostaining; assay type: functional, cell-based
How it was run: as §2

[54] = target: Aurora kinase B (Drosophila melanogaster) (UniProt Q9VKN7); assay: Inhibition of Aurora B kinase in Drosophila melanogaster assessed as histone H3 phosphorylation at Ser10

Serine/threonine-protein kinase PLK1, sequence (P53350 whole entry): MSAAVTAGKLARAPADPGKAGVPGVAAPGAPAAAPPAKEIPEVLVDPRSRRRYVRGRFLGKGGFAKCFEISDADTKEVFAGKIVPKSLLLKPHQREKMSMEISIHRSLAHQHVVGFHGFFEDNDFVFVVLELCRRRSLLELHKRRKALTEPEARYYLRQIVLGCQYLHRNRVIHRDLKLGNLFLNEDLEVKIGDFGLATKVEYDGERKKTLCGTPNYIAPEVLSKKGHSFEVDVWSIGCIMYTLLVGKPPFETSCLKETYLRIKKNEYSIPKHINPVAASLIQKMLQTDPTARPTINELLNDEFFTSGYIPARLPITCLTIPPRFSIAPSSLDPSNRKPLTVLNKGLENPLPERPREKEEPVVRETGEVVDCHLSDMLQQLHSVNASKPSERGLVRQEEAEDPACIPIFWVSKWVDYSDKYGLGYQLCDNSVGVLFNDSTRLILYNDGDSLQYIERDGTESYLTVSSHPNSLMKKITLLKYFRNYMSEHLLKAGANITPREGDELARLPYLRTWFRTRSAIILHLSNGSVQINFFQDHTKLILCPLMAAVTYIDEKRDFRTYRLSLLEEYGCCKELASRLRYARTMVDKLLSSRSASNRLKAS

Structure (SMILES): CNc1nc(C)c(-c2ccnc(Nc3ccc(O)cc3)n2)s1
- pIC50 [1]: 5.00

Structure (SMILES): Cc1nc(N)sc1-c1ccnc(Nc2ccc(O)cc2)n1
- pIC50 [1]: 4.60

Structure (SMILES): NNC(=O)c1sc2c([N+](=O)[O-])cc(C(F)(F)F)cc2[n+]1[O-] [CYCLAPOLIN 10]
- pIC50 (HeLa [2]): 4.27
- pIC50 (A549): 4.14
- pIC50 (HT-29): 4.30

Structure (SMILES): Cc1nc(C)c(-c2ccnc(Nc3ccc(O)cc3)n2)s1
- pIC50 [1]: 5.30

Structure (SMILES): NC(=O)c1sc2c([N+](=O)[O-])cc(C(F)(F)F)cc2[n+]1[O-] [CYCLAPOLIN 9]
- residual activity [3]: 108%
- residual activity [4]: 106%
- inhibition [5]: < 50%
- pIC50 (HeLa [2]): 5.18
- pIC50 (CDK9/cyclin T1): < 4.00
- pIC50 [6]: < 4.00
- residual activity [7]: 105%
- pIC50 [8]: < 4.00
- residual activity [9]: 97%
- pIC50 (Aurora kinase A): < 4.00
- pIC50 [10]: < 4.00
- residual activity [11]: 96%
- pIC50 [12]: < 4.00
- residual activity [13]: 96%
- residual activity [14]: 83%
- pIC50 [15]: < 4.00
- pIC50 (A549): 4.61
- residual activity [16]: 115%
- residual activity [17]: 106%
- pIC50 [18]: < 4.00
- residual activity [19]: 117%
- residual activity [20]: 94%
- residual activity [21]: 45%
- residual activity [22]: 88%
- pIC50 [23]: < 4.00
- residual activity [24]: 108%
- residual activity [25]: 108%
- pIC50 [26]: < 4.00
- residual activity [27]: 88%
- pIC50 [28]: < 4.00
- pIC50 [29]: < 4.00
- residual activity [30]: 82%
- residual activity [31]: 98%
- pIC50 (HT-29): 5.11
- pIC50 [32]: < 4.00
- residual activity [33]: 107%
- pIC50 [34]: < 4.00
- residual activity [35]: 120%
- pIC50 [36]: < 4.00
- pIC50 [37]: < 4.00
- residual activity [38]: 111%
- pIC50 [39]: < 4.00

Structure (SMILES): NC(=O)c1sc2c([N+](=O)[O-])cc(SC(F)(F)F)cc2[n+]1[O-] [CYCLAPOLIN 1]
- Activity [40]: 80%
- Activity (S2 [41]): Active
- inhibition (S2 [42]): inactive
- pIC50 (HeLa [2]): 4.85
- Activity (S2 [43]): Active
- pIC50 (CDK9/cyclin T1): < 4.00
- Activity (HeLa [44]): Active
- Activity (S2 [45]): Active
- pIC50 [6]: < 4.00
- pIC50 [8]: < 4.00
- Activity (S2 [46]): inactive
- pIC50 (Aurora kinase A): < 4.00
- pIC50 [10]: < 4.00
- Activity (S2 [47]): Active
- pIC50 [12]: < 4.00
- inhibition (Drosophila melanogaster): inactive
- pIC50 [15]: < 4.00
- pIC50 (A549): 4.85
- Activity (HeLa [48]): Active
- pIC50 [18]: < 4.00
- pIC50 [23]: < 4.00
- Activity (S2 [49]): Active
- pIC50 [26]: < 4.00
- pIC50 [28]: < 4.00
- pIC50 [29]: < 4.00
- Activity (HeLa [50]): Active
- pIC50 (HT-29): 5.55
- pIC50 [32]: < 4.00
- pIC50 [34]: < 4.00
- Activity (S2 [51]): inactive
- inhibition (S2 [52]): Active
- pIC50 [36]: < 4.00
- pIC50 [37]: < 4.00
- pIC50 [39]: < 4.00
- Activity (S2 [53]): Active
- inhibition [54]: inactive
